Reference: ChEMBL document CHEMBL1133105, “Antimalarial, antitrypanosomal, and antileishmanial activities and cytotoxicity of bis(9-amino-6-chloro-2-methoxyacridines): influence of the linker” (J Med Chem, 2000)

test system: Trypanosoma cruzi; assay: Percentage of activity against Trypanosoma cruzi at 6.25 uM Concentration; format: functional; conditions: not given
How it was run: (§1)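 Mouse peritoneal macrophages, 30 000/well, infected after 24 h with about 100 000 T. cruzi trypomastigotes per well plus 2-fold drug dilutions (12.5–1.56 µM). Incubated 4 days at 37 °C, 5% CO2. Methanol-fixed, Giemsa-stained and scored microscopically as % reduction of total parasite load (free trypomastigotes plus intracellular amastigotes) versus untreated controls.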

For `COc1ccc2nc3cc(Cl)ccc3c(NCCCN(CCCNc3c4ccc(Cl)cc4nc4ccc(OC)cc34)C(=O)CCC(=O)O)c2c1`, which “Reduction of T. cruzi parasite load” value is on record?
The value was 0%.

With `COc1ccc2nc3cc(Cl)ccc3c(NCCCN(CCCNc3c4ccc(Cl)cc4nc4ccc(OC)cc34)C(=O)C(CC(=O)OCC3c4ccccc4-c4ccccc43)NC(=O)OC(C)(C)C)c2c1` (centres undefined) as the compound, how does the “Reduction of T. cruzi parasite load” value read?
The value was 0%.

test system: Trypanosoma brucei; assay: Percentage of activity against Trypanosoma brucei at 1.56 uM; format: functional; conditions: not given
How it was run: (§2)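 Bloodstream-form T. brucei in HMI-9 medium, 10 000 parasites/well, exposed to 12.5, 6.25, 3.13 and 1.56 µM drug for 4 days. Read-out is % inhibition of parasite multiplication. Macrophage toxicity judged on mouse primary peritoneal macrophages.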

With `COc1ccc2nc3cc(Cl)ccc3c(NCCCN(CCCNc3c4ccc(Cl)cc4nc4ccc(OC)cc34)C(=O)CCC(=O)O)c2c1` as the compound, how does the “Percent inhibition of parasite multiplication” value read?
Its value is 60%.

Which “Percent inhibition of parasite multiplication” value does the source give for `COc1ccc2nc3cc(Cl)ccc3c(NCCCN(CCCNc3c4ccc(Cl)cc4nc4ccc(OC)cc34)C(=O)C(CC(=O)OCC3c4ccccc4-c4ccccc43)NC(=O)OC(C)(C)C)c2c1` (centres undefined) here?
Its value is 100%.

test system: Leishmania infantum; assay: Percentage of activity against Leishmania infantum at 1.56 uM; format: functional; conditions: not given
How it was run: (§3)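 Starch-stimulated mouse peritoneal macrophages, 30 000/well, infected after 24 h with spleen-derived L. infantum amastigotes (10:1) together with 2-fold drug dilutions (12.5–1.56 µM). Incubated 7 days at 37 °C, 5% CO2. Wright-stained slides scored microscopically as % reduction of total parasite load or of infected macrophages. Uninfected treated cultures judged microscopically for macrophage toxicity.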

Which “Antileishmanial activity (% reduction of parasite load)” value does the source give for `COc1ccc2nc3cc(Cl)ccc3c(NCCCN(CCCNc3c4ccc(Cl)cc4nc4ccc(OC)cc34)C(=O)CCC(=O)O)c2c1` here?
Its value is 0%.

How did the “Antileishmanial activity (% reduction of parasite load)” value turn out when `COc1ccc2nc3cc(Cl)ccc3c(NCCCN(CCCNc3c4ccc(Cl)cc4nc4ccc(OC)cc34)C(=O)C(CC(=O)OCC3c4ccccc4-c4ccccc43)NC(=O)OC(C)(C)C)c2c1` (centres undefined) was run?
The value was 0%.

test system: Leishmania infantum; assay: Percentage of activity against Leishmania infantum 6.25 uM; format: functional; conditions: not given; how it was run: as §3

How did the “Antileishmanial activity (% reduction of parasite load)” value turn out when `COc1ccc2nc3cc(Cl)ccc3c(NCCCN(CCCNc3c4ccc(Cl)cc4nc4ccc(OC)cc34)C(=O)CCC(=O)O)c2c1` was run?
Its value is 0%.

`COc1ccc2nc3cc(Cl)ccc3c(NCCCN(CCCNc3c4ccc(Cl)cc4nc4ccc(OC)cc34)C(=O)C(CC(=O)OCC3c4ccccc4-c4ccccc43)NC(=O)OC(C)(C)C)c2c1` (centres undefined) was tested. Which “Antileishmanial activity (% reduction of parasite load)” value did it give?
The value was 0%.

test system: Trypanosoma brucei; assay: Percentage of activity against Trypanosoma brucei at 6.25 uM; format: functional; conditions: not given; how it was run: as §2

With `COc1ccc2nc3cc(Cl)ccc3c(NCCCN(CCCNc3c4ccc(Cl)cc4nc4ccc(OC)cc34)C(=O)CCC(=O)O)c2c1` as the compound, how does the “Inhibition of parasite multiplication” value read?
The value was 95%.

Which “Inhibition of parasite multiplication” value does the source give for `COc1ccc2nc3cc(Cl)ccc3c(NCCCN(CCCNc3c4ccc(Cl)cc4nc4ccc(OC)cc34)C(=O)C(CC(=O)OCC3c4ccccc4-c4ccccc43)NC(=O)OC(C)(C)C)c2c1` (centres undefined) here?
The value was 100%.

test system: Plasmodium falciparum; assay: In vitro sensitivity for Plasmodium falciparum FcB1R; format: functional, organism-based; conditions: not given
How it was run: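 Asynchronous P. falciparum cultures in human erythrocytes (0.5% parasitemia, 1% haematocrit) exposed to serially diluted drug for 24 h at 37 °C. [3H]hypoxanthine (0.5 µCi/well) then added for a further 24 h. Uptake compared with drug-free controls on the same plate. IC50 taken from the concentration–response curve, averaged over independent experiments. DMSO ≤0.1%.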

Which IC50 does the source give for `COc1ccc2nc3cc(Cl)ccc3c(NCCCN(CCCNc3c4ccc(Cl)cc4nc4ccc(OC)cc34)C(=O)CCC(=O)O)c2c1` here?
The IC50 was 270 nM.

Which IC50 does the source give for `COc1ccc2nc3cc(Cl)ccc3c(NCCCN(CCCNc3c4ccc(Cl)cc4nc4ccc(OC)cc34)C(=O)C(CC(=O)OCC3c4ccccc4-c4ccccc43)NC(=O)OC(C)(C)C)c2c1` (centres undefined) here?
Its IC50 is 230 nM.

test system: Leishmania infantum; assay: Percentage of activity against Leishmania infantum at 3.13 uM; format: functional; conditions: not given; how it was run: as §3

Which “Percent antileishmanial activity (reduction of parasite load)” value does the source give for `COc1ccc2nc3cc(Cl)ccc3c(NCCCN(CCCNc3c4ccc(Cl)cc4nc4ccc(OC)cc34)C(=O)CCC(=O)O)c2c1` here?
Its value is 0%.

For `COc1ccc2nc3cc(Cl)ccc3c(NCCCN(CCCNc3c4ccc(Cl)cc4nc4ccc(OC)cc34)C(=O)C(CC(=O)OCC3c4ccccc4-c4ccccc43)NC(=O)OC(C)(C)C)c2c1` (centres undefined), which “Percent antileishmanial activity (reduction of parasite load)” value is on record?
The value was 0%.

test system: Trypanosoma brucei; assay: Percentage of activity against Trypanosoma brucei at 12.5 uM; format: functional; conditions: not given; how it was run: as §2

Which “Inhibition of parasite multiplication” value does the source give for `COc1ccc2nc3cc(Cl)ccc3c(NCCCN(CCCNc3c4ccc(Cl)cc4nc4ccc(OC)cc34)C(=O)CCC(=O)O)c2c1` here?
Its value is 100%.

`COc1ccc2nc3cc(Cl)ccc3c(NCCCN(CCCNc3c4ccc(Cl)cc4nc4ccc(OC)cc34)C(=O)C(CC(=O)OCC3c4ccccc4-c4ccccc43)NC(=O)OC(C)(C)C)c2c1` (centres undefined) was tested. Which “Inhibition of parasite multiplication” value did it give?
The value was 100%.

test system: MRC5; assay: Cytotoxicity on MRC-5 cells at 3.13 uM; format: functional; conditions: Homo sapiens
How it was run: (§4)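 MRC-5 human diploid embryonic lung cells seeded at 5 000/well, washed after 24 h, then given 2-fold drug dilutions (25, 12.5, 6.25, 3.13 µM) in RPMI + 5% FCS, final DMSO below 0.5%. Incubated 7 days at 37 °C, 5% CO2. MTT colorimetric read-out, scored as % reduction of absorbance at 540 nm versus untreated controls.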

Which cytotoxicity at 3.13 µM does the source give for `COc1ccc2nc3cc(Cl)ccc3c(NCCCN(CCCNc3c4ccc(Cl)cc4nc4ccc(OC)cc34)C(=O)CCC(=O)O)c2c1` here?
Its cytotoxicity at 3.13 µM is 0%.

How did the cytotoxicity at 3.13 µM turn out when `COc1ccc2nc3cc(Cl)ccc3c(NCCCN(CCCNc3c4ccc(Cl)cc4nc4ccc(OC)cc34)C(=O)C(CC(=O)OCC3c4ccccc4-c4ccccc43)NC(=O)OC(C)(C)C)c2c1` (centres undefined) was run?
Its cytotoxicity at 3.13 µM is 0%.

test system: MRC5; assay: Cytotoxicity on MRC-5 cells at 12.5 uM; format: functional; conditions: Homo sapiens; how it was run: as §4

Which cytotoxicity at 12.5 µM does the source give for `COc1ccc2nc3cc(Cl)ccc3c(NCCCN(CCCNc3c4ccc(Cl)cc4nc4ccc(OC)cc34)C(=O)CCC(=O)O)c2c1` here?
Its cytotoxicity at 12.5 µM is 0%.

With `COc1ccc2nc3cc(Cl)ccc3c(NCCCN(CCCNc3c4ccc(Cl)cc4nc4ccc(OC)cc34)C(=O)C(CC(=O)OCC3c4ccccc4-c4ccccc43)NC(=O)OC(C)(C)C)c2c1` (centres undefined) as the compound, how does the cytotoxicity at 12.5 µM read?
The cytotoxicity at 12.5 µM was 0%.

test system: Trypanosoma brucei; assay: Percentage of activity against Trypanosoma brucei at 3.13 uM; format: functional; conditions: not given; how it was run: as §2

`COc1ccc2nc3cc(Cl)ccc3c(NCCCN(CCCNc3c4ccc(Cl)cc4nc4ccc(OC)cc34)C(=O)CCC(=O)O)c2c1` was tested. Which Parasite growth inhibition did it give?
Its Parasite growth inhibition is 80%.

Which Parasite growth inhibition does the source give for `COc1ccc2nc3cc(Cl)ccc3c(NCCCN(CCCNc3c4ccc(Cl)cc4nc4ccc(OC)cc34)C(=O)C(CC(=O)OCC3c4ccccc4-c4ccccc43)NC(=O)OC(C)(C)C)c2c1` (centres undefined) here?
The Parasite growth inhibition was 100%.

test system: Trypanosoma cruzi; assay: Percentage of activity against Trypanosoma cruzi at 3.13 uM; format: functional; conditions: not given; how it was run: as §1

With `COc1ccc2nc3cc(Cl)ccc3c(NCCCN(CCCNc3c4ccc(Cl)cc4nc4ccc(OC)cc34)C(=O)CCC(=O)O)c2c1` as the compound, how does the “Reduction of T. cruzi parasite load” value read?
Its value is 0%.

Which “Reduction of T. cruzi parasite load” value does the source give for `COc1ccc2nc3cc(Cl)ccc3c(NCCCN(CCCNc3c4ccc(Cl)cc4nc4ccc(OC)cc34)C(=O)C(CC(=O)OCC3c4ccccc4-c4ccccc43)NC(=O)OC(C)(C)C)c2c1` (centres undefined) here?
Its value is 0%.

test system: MRC5; assay: Cytotoxicity on MRC-5 cells at 6.25 uM; format: functional; conditions: Homo sapiens; how it was run: as §4

How did the cytotoxicity at 6.25 µM turn out when `COc1ccc2nc3cc(Cl)ccc3c(NCCCN(CCCNc3c4ccc(Cl)cc4nc4ccc(OC)cc34)C(=O)CCC(=O)O)c2c1` was run?
Its cytotoxicity at 6.25 µM is 0%.

For `COc1ccc2nc3cc(Cl)ccc3c(NCCCN(CCCNc3c4ccc(Cl)cc4nc4ccc(OC)cc34)C(=O)C(CC(=O)OCC3c4ccccc4-c4ccccc43)NC(=O)OC(C)(C)C)c2c1` (centres undefined), which cytotoxicity at 6.25 µM is on record?
The cytotoxicity at 6.25 µM was 0%.

test system: Leishmania infantum; assay: In Vitro evaluation for the percentage of activity towards Leishmania infantum at 12.5 uM Concentration; format: functional; conditions: not given; how it was run: as §3

`COc1ccc2nc3cc(Cl)ccc3c(NCCCN(CCCNc3c4ccc(Cl)cc4nc4ccc(OC)cc34)C(=O)CCC(=O)O)c2c1` was tested. Which “Percent inhibition of Leishmania infantum” value did it give?
The value was 0%.

With `COc1ccc2nc3cc(Cl)ccc3c(NCCCN(CCCNc3c4ccc(Cl)cc4nc4ccc(OC)cc34)C(=O)C(CC(=O)OCC3c4ccccc4-c4ccccc43)NC(=O)OC(C)(C)C)c2c1` (centres undefined) as the compound, how does the “Percent inhibition of Leishmania infantum” value read?
Its value is 20%.

test system: MRC5; assay: Cytotoxicity on MRC-5 cells at 25 uM; format: functional; conditions: Homo sapiens; how it was run: as §4

`COc1ccc2nc3cc(Cl)ccc3c(NCCCN(CCCNc3c4ccc(Cl)cc4nc4ccc(OC)cc34)C(=O)CCC(=O)O)c2c1` was tested. Which cytotoxicity at 25 µM did it give?
The cytotoxicity at 25 µM was 0%.

Which cytotoxicity at 25 µM does the source give for `COc1ccc2nc3cc(Cl)ccc3c(NCCCN(CCCNc3c4ccc(Cl)cc4nc4ccc(OC)cc34)C(=O)C(CC(=O)OCC3c4ccccc4-c4ccccc43)NC(=O)OC(C)(C)C)c2c1` (centres undefined) here?
Its cytotoxicity at 25 µM is 0%.

test system: Trypanosoma cruzi; assay: Percentage of activity against Trypanosoma cruzi at 12.5 uM; format: functional; conditions: not given; how it was run: as §1

Which “T. cruzi parasite load reduction” value does the source give for `COc1ccc2nc3cc(Cl)ccc3c(NCCCN(CCCNc3c4ccc(Cl)cc4nc4ccc(OC)cc34)C(=O)CCC(=O)O)c2c1` here?
The value was 0%.

How did the “T. cruzi parasite load reduction” value turn out when `COc1ccc2nc3cc(Cl)ccc3c(NCCCN(CCCNc3c4ccc(Cl)cc4nc4ccc(OC)cc34)C(=O)C(CC(=O)OCC3c4ccccc4-c4ccccc43)NC(=O)OC(C)(C)C)c2c1` (centres undefined) was run?
Its value is 40%.

test system: Trypanosoma cruzi; assay: Percentage of activity against Trypanosoma cruzi at 1.56 uM; format: functional; conditions: not given; how it was run: as §1

How did the Parasite load reduction turn out when `COc1ccc2nc3cc(Cl)ccc3c(NCCCN(CCCNc3c4ccc(Cl)cc4nc4ccc(OC)cc34)C(=O)CCC(=O)O)c2c1` was run?
Its Parasite load reduction is 0%.

`COc1ccc2nc3cc(Cl)ccc3c(NCCCN(CCCNc3c4ccc(Cl)cc4nc4ccc(OC)cc34)C(=O)C(CC(=O)OCC3c4ccccc4-c4ccccc43)NC(=O)OC(C)(C)C)c2c1` (centres undefined) was tested. Which Parasite load reduction did it give?
The Parasite load reduction was 0%.
